From ChEMBL document CHEMBL3399931, “Reversible and irreversible small molecule inhibitors of monoamine oxidase B (MAO-B) investigated by biophysical techniques” (Bioorg Med Chem, 2015)

What was measured:
[1] = target: T1, Amine oxidase [flavin-containing] B (Homo sapiens, UniProt P27338); assay: Inhibition of human recombinant soluble MAO-B assessed as change in melting temperature at 100 uM after 20 mins by SYPRO orange staining-based fluorescence assay
T1 sequence (P27338 whole entry): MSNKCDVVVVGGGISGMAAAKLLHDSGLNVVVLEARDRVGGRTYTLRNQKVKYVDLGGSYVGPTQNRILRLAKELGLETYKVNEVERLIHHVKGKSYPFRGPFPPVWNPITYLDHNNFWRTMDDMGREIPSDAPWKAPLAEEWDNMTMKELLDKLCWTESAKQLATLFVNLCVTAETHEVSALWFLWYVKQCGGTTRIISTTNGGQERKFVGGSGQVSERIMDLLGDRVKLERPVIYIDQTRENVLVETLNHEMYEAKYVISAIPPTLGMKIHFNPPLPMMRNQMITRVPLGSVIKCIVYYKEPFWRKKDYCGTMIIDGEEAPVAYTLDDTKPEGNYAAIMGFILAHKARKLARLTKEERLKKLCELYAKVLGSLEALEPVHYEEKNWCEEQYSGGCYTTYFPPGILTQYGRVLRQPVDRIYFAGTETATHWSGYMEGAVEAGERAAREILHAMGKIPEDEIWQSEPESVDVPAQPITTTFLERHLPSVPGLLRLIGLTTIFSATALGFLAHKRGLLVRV
Method in brief: (§1)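 It was preincubated with serial compound dilutions (0.5–10 µM or 1.7–100 µM) for 20 min at 4 °C in 10% DMSO. 1x SYPRO orange was then added and samples ramped 25–80 °C at 1 °C/s. Boltzmann Tm was taken from the ~50–70 °C region, and ΔTm = Tm(compound) − Tm(DMSO only).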

[2] = target: T1, Amine oxidase [flavin-containing] B; assay: Inhibition of human recombinant soluble MAO-B assessed as thermal shift after 20 mins by SYPRO orange staining-based fluorescence assay; method in brief: as §1
[3] = target: T1, Amine oxidase [flavin-containing] B; assay: Inhibition of human recombinant microsomal MAO-B expressed in Pichia pastoris incubated for 30 mins prior to substrate addition measured after 60 mins by MAO-Glo assay
[4] = target: T1, Amine oxidase [flavin-containing] B; assay: Inhibition of human recombinant soluble MAO-B expressed in Pichia pastoris incubated for 30 mins prior to substrate addition measured after 60 mins by MAO-Glo assay
[5] = target: T2, Amine oxidase [flavin-containing] B (Rattus norvegicus, UniProt P19643); assay: Reversible inhibition of MAO-B in rat whole brain homogenate assessed as recovered activity at 100 times IC50 incubated for 60 mins followed by 6 washes by Amplex Red assay; type: tissue-based; set-up: scale not given: the % may be the effect or the level left; conditions: 1 h
T2 sequence (P19643 whole entry): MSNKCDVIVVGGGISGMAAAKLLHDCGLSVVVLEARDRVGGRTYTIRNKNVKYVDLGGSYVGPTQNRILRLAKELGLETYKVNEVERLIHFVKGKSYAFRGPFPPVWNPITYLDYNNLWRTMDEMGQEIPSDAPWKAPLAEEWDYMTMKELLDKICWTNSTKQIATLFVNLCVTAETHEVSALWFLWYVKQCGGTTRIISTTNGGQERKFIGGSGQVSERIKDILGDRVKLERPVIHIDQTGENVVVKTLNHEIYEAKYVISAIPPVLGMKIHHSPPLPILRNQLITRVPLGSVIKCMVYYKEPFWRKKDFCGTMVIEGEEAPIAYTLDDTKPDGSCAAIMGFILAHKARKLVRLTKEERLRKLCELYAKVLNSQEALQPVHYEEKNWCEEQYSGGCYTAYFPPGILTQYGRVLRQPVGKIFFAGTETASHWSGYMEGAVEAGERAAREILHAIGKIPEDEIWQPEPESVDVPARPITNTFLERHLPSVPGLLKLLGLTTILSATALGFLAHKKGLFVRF

[6] = target: T2, Amine oxidase [flavin-containing] B; assay: Reversible inhibition of MAO-B in rat whole brain homogenate assessed as recovered activity at 100 times IC50 incubated for 60 mins followed by 3 washes by Amplex Red assay; type: tissue-based; set-up: scale not given: the % may be the effect or the level left; conditions: 1 h
[7] = target: T1, Amine oxidase [flavin-containing] B; assay: Inhibition of human recombinant soluble MAO-B assessed as change in melting temperature at 10 uM after 20 mins by SYPRO orange staining-based fluorescence assay
[8] = target: T3, Amine oxidase [flavin-containing] A (Rattus norvegicus, UniProt P21396); assay: Inhibition of MAO-A in rat whole brain homogenate; type: tissue-based
T3 sequence (P21396 whole entry): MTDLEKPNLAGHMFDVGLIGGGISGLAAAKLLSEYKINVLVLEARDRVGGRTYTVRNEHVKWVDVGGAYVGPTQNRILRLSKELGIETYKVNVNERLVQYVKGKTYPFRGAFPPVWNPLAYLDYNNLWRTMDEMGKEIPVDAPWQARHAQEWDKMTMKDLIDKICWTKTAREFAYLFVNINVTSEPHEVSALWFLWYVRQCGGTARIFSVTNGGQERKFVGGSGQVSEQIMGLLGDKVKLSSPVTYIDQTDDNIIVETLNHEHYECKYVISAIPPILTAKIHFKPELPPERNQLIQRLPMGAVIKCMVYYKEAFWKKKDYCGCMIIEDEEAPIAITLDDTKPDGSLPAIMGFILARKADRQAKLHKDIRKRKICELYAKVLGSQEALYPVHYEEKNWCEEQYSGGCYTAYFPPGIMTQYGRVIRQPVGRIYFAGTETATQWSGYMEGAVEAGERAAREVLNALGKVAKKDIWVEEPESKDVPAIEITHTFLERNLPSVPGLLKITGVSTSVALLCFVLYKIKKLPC
Method in brief: (§2)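 Insoluble fraction of rat brain lysate was assayed with the non-selective MAO-Glo substrate. Dose–response curves were run against a matrix of fixed concentrations of an MAO-A-selective inhibitor (0.06–200 nM) and an MAO-B-selective inhibitor (0.05–50,000 nM), so that each isoform's contribution could be separated.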

[9] = target: T2, Amine oxidase [flavin-containing] B; assay: Inhibition of MAO-B in rat whole brain homogenate; type: tissue-based; method in brief: as §2

Cn1c(=O)c2c(nc(/C=C/c3cccc(Cl)c3)n2C)n(C)c1=O
Activity [1]: Not Active

NCCNC(=O)c1ccc(Cl)cc1
EC50 [2]: 29000 nM
Ki [3]: 997 nM
deltaTm [1]: 4.5 °C
Ki [4]: 32.2 nM

N[C@@H]1C[C@H]1c1ccccc1.N[C@H]1C[C@@H]1c1ccccc1 (relative stereo) [TRANYLCYPROMINE]
Activity [1]: Not Active

NCCNC(=O)c1ccc(Cl)cn1 [LAZABEMIDE]
Activity [5]: 100%
deltaTm [1]: 7 °C
Activity [6]: 74%

C#CCN(C)Cc1ccccc1 [PARGYLINE]
deltaTm [7]: 12.3 °C

CCc1ccc(CCOc2ccc(CC3SC(=O)NC3=O)cc2)nc1 (stereo unspecified) [PIOGLITAZONE]
deltaTm [1]: 2.5 °C

C#CCN[C@@H]1CCc2ccccc21 [RASAGILINE]
deltaTm [7]: 14.6 °C

C[C@H](NCc1ccc(OCc2cccc(F)c2)cc1)C(N)=O [SAFINAMIDE]
Activity [5]: 100%
Activity [6]: 31%

C#CCN(C)[C@H](C)Cc1ccccc1 [SELEGILINE]
INH [8]: 781 nM
INH [9]: < 200 nM
